Data published in ChEMBL document CHEMBL3351655, “Scaffold decoration at positions 5 and 8 of 1,2,4-triazolo[1,5-c]pyrimidines to explore the antagonist profiling on adenosine receptors: a preliminary structure-activity relationship study” (J Med Chem, 2014).

Tests used:
[1] = target: Adenosine receptors; A1 & A3 (Homo sapiens) (UniProt P30542+P0DMS8); experiment: Selectivity ratio of Ki for human adenosine A1 receptor expressed in CHO cells to Ki for human adenosine A3 receptor expressed in CHO cells; type: cell-based
CHO [2] = experiment: Selectivity ratio of Ki for human adenosine A2A receptor expressed in CHO cells to Ki for human adenosine A3 receptor expressed in CHO cells; type: cell-based
CHO [3] = experiment: Selectivity ratio of Ki for human adenosine A1 receptor expressed in CHO cells to Ki for human adenosine A2A receptor expressed in CHO cells; type: cell-based
Adenosine receptor A1 = target: T1, Adenosine receptor A1 (Homo sapiens, UniProt P30542); experiment: Displacement of [3H]CCPA from human adenosine A1 receptor expressed in CHO cells; type: cell-based
T1 sequence (P30542 whole entry): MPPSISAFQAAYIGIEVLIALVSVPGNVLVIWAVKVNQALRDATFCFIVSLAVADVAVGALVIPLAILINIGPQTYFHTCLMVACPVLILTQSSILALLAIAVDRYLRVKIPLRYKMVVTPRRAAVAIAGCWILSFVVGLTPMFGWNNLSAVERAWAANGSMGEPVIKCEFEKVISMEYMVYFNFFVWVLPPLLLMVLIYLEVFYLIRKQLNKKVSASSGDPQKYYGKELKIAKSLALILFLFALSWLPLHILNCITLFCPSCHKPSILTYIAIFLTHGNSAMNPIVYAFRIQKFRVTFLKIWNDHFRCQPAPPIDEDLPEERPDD
How it was run: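 Stably transfected CHO cells were homogenised and spun at 1000g to remove nuclei and fragments. Membranes were then pelleted at 100 000g, resuspended in binding buffer, frozen in liquid nitrogen and stored. Radioligand was [³H]CCPA, with nonspecific binding defined by 1 mM theophylline.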

Adenosine receptor A2a = Adenosine receptor A2a (Homo sapiens, UniProt P29274); experiment: Displacement of [3H]NECA from human adenosine A2A receptor expressed in CHO cells; type: cell-based
Adenosine receptor A3 = target: T2, Adenosine receptor A3 (Homo sapiens, UniProt P0DMS8); experiment: Displacement of [3H]NECA from human adenosine A3 receptor expressed in CHO cells; type: cell-based
T2 sequence (P0DMS8 whole entry): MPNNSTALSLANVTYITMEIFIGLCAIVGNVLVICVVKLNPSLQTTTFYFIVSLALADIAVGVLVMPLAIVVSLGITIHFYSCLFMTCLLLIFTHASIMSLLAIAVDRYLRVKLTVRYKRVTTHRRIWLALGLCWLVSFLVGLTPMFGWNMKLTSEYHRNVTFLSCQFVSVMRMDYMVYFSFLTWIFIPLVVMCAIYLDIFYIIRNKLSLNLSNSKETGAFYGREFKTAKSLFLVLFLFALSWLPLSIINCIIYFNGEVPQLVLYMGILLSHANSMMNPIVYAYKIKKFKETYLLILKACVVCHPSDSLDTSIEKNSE
How it was run: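 Radioligand [³H]NECA was used on membranes from stably transfected CHO cells, prepared by a 1000g clearing spin then pelleting at 100 000g. Pellets were resuspended in binding buffer, frozen in liquid nitrogen and stored. Nonspecific binding was defined with 100 μM R-PIA.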

Adenosine receptor A2b = target: T3, Adenosine receptor A2b (Homo sapiens, UniProt P29275); experiment: Antagonist activity at human adenosine A2B receptor expressed in CHO cells assessed as inhibition of NECA-stimulated adenylyl cyclase activity; type: functional, cell-based
T3 sequence (P29275 whole entry): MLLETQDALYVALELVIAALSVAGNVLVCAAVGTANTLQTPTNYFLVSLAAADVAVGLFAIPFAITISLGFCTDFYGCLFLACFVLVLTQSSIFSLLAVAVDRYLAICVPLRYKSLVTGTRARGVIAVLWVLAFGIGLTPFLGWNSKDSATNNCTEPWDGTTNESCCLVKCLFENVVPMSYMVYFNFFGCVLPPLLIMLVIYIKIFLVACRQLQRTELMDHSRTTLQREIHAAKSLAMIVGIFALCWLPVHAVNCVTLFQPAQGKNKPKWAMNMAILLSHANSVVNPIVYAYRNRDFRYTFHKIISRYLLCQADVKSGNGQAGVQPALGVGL
How it was run: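 Membranes from stably transfected CHO cells, made with a single high-speed centrifugation of the homogenate. Incubated 20 min with about 150 000 cpm [α-³²P]ATP, in a mixture without EGTA and NaCl. IC50 for concentration-dependent inhibition of NECA-stimulated adenylyl cyclase was fitted with the Hill equation and converted to Ki by Cheng–Prusoff.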

Adenosine receptor A2a, sequence (P29274 whole entry): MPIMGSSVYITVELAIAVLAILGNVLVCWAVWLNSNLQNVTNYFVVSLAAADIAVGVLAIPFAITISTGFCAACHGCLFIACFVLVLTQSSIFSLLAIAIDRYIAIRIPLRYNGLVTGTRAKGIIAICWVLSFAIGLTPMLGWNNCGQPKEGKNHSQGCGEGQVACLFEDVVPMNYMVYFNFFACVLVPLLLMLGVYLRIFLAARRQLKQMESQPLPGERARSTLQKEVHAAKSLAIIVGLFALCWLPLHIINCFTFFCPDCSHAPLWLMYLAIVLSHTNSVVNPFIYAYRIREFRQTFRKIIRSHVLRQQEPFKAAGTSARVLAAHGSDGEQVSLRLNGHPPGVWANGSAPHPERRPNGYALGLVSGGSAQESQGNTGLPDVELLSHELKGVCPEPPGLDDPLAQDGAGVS

`CCOC(=O)c1cnc(NCc2ccc(C(F)(F)F)cc2)n2nc(-c3ccco3)nc12` gave a Ratio Ki [1] of 4.92, a Ratio Ki (CHO [2]) of 0.65 and a Ratio Ki (CHO [3]) of 7.61. It also gave a Ki (Adenosine receptor A1) of 1590 nM, a Ki (Adenosine receptor A2a) of 209 nM and a Ki (Adenosine receptor A3) of 323 nM. It also gave a Ki (Adenosine receptor A2b) of 2040 nM.

In the case of `O=C(Cc1ccccc1)Nc1ncc(C(=O)NCCc2ccccc2)c2nc(-c3ccco3)nn12`, the Ratio Ki [1] is reported as 0.57, the Ratio Ki (CHO [2]) is reported as 0.05 and the Ratio Ki (CHO [3]) is reported as 11.3. The Ki (Adenosine receptor A1) was 317 nM, the Ki (Adenosine receptor A2a) was 28.1 nM and the Ki (Adenosine receptor A3) was 553 nM. The Ki (Adenosine receptor A2b) was greater than 30000 nM.

For `CNC(=O)c1cnc(NC(=O)NC2CCCCC2)n2nc(-c3ccco3)nc12`, the Ratio Ki [1] was 0.48, the Ratio Ki (CHO [2]) was 0.08 and the Ratio Ki (CHO [3]) was 5.91. For the same compound, the Ki (Adenosine receptor A1) was 8990 nM, the Ki (Adenosine receptor A2a) was 1520 nM and the Ki (Adenosine receptor A3) was 18700 nM. The Ki (Adenosine receptor A2b) was greater than 30000 nM.

`CCNc1ncc(C(=O)OCC)c2nc(-c3ccco3)nn12` showed a Ratio Ki [1] of 49.1, a Ratio Ki (CHO [2]) of 15.2 and a Ratio Ki (CHO [3]) of 3.22. For the same compound, the Ki (Adenosine receptor A1) was 162 nM, the Ki (Adenosine receptor A2a) was 50.3 nM and the Ki (Adenosine receptor A3) was 3.3 nM. For the same compound, the Ki (Adenosine receptor A2b) was 3060 nM.

In the case of `CCOC(=O)c1cnc(NCc2ccc(OC)c(OC)c2)n2nc(-c3ccco3)nc12`, the Ratio Ki [1] is reported as 8.14, the Ratio Ki (CHO [2]) is reported as 3 and the Ratio Ki (CHO [3]) is reported as 2.71. It also gave a Ki (Adenosine receptor A1) of 315 nM, a Ki (Adenosine receptor A2a) of 116 nM and a Ki (Adenosine receptor A3) of 38.7 nM. The Ki (Adenosine receptor A2b) was 13300 nM.

In the case of `CCOC(=O)c1cnc(NC(c2ccccc2)c2ccccc2)n2nc(-c3ccco3)nc12`, the Ratio Ki [1] is reported as 2.81, the Ratio Ki (CHO [2]) is reported as 1.14 and the Ratio Ki (CHO [3]) is reported as 2.45. It also gave a Ki (Adenosine receptor A1) of 943 nM, a Ki (Adenosine receptor A2a) of 385 nM and a Ki (Adenosine receptor A3) of 336 nM. For the same compound, the Ki (Adenosine receptor A2b) was greater than 30000 nM.

In the case of `O=C(Nc1ncc(C(=O)O)c2nc(-c3ccco3)nn12)NC1CCCCC1`, the Ratio Ki [1] is reported as greater than 1.68, the Ratio Ki (CHO [2]) is reported as 0.42 and the Ratio Ki (CHO [3]) is reported as greater than 4.05. For the same compound, the Ki (Adenosine receptor A1) was greater than 100000 nM, the Ki (Adenosine receptor A2a) was 24700 nM and the Ki (Adenosine receptor A3) was 59400 nM. For the same compound, the Ki (Adenosine receptor A2b) was greater than 30000 nM.

Work on `CCOC(=O)c1cnc(NC)n2nc(-c3ccco3)nc12` yielded a Ratio Ki [1] of 236, a Ratio Ki (CHO [2]) of 25.1 and a Ratio Ki (CHO [3]) of 9.4. The Ki (Adenosine receptor A1) was 978 nM, the Ki (Adenosine receptor A2a) was 104 nM and the Ki (Adenosine receptor A3) was 4.14 nM. The Ki (Adenosine receptor A2b) was 2450 nM.

With `CCOC(=O)c1cnc(NC(C)C)n2nc(-c3ccco3)nc12` the Ratio Ki [1] was 4.23, the Ratio Ki (CHO [2]) was 10.9 and the Ratio Ki (CHO [3]) was 0.39. It also gave a Ki (Adenosine receptor A1) of 40 nM, a Ki (Adenosine receptor A2a) of 103 nM and a Ki (Adenosine receptor A3) of 9.46 nM. For the same compound, the Ki (Adenosine receptor A2b) was 10000 nM.

`CCOC(=O)c1cnc(NCc2ccc(-c3ccccc3)cc2)n2nc(-c3ccco3)nc12` was tested, and the Ratio Ki [1] was 1.02, the Ratio Ki (CHO [2]) was 0.21 and the Ratio Ki (CHO [3]) was 4.76. For the same compound, the Ki (Adenosine receptor A1) was 890 nM, the Ki (Adenosine receptor A2a) was 187 nM and the Ki (Adenosine receptor A3) was 875 nM. The Ki (Adenosine receptor A2b) was greater than 30000 nM.

In the case of `CCOC(=O)c1cnc(NC2CCCC2)n2nc(-c3ccco3)nc12`, the Ratio Ki [1] is reported as 0.98, the Ratio Ki (CHO [2]) is reported as 1.24 and the Ratio Ki (CHO [3]) is reported as 0.79. For the same compound, the Ki (Adenosine receptor A1) was 34.4 nM, the Ki (Adenosine receptor A2a) was 43.4 nM and the Ki (Adenosine receptor A3) was 35 nM. It also gave a Ki (Adenosine receptor A2b) of 4620 nM.

With `O=C(O)c1cnc(NCc2ccc(F)cc2)n2nc(-c3ccco3)nc12` the Ratio Ki [1] was greater than 7.14, the Ratio Ki (CHO [2]) was 0.46 and the Ratio Ki (CHO [3]) was greater than 15.6. For the same compound, the Ki (Adenosine receptor A1) was greater than 100000 nM, the Ki (Adenosine receptor A2a) was 6390 nM and the Ki (Adenosine receptor A3) was 14000 nM. For the same compound, the Ki (Adenosine receptor A2b) was greater than 30000 nM.

With `O=C(O)c1cnc(NCc2ccc(C(F)(F)F)cc2)n2nc(-c3ccco3)nc12` the Ratio Ki [1] was greater than 6.29, the Ratio Ki (CHO [2]) was 1.13 and the Ratio Ki (CHO [3]) was greater than 5.55. For the same compound, the Ki (Adenosine receptor A1) was greater than 100000 nM, the Ki (Adenosine receptor A2a) was 18000 nM and the Ki (Adenosine receptor A3) was 15900 nM. The Ki (Adenosine receptor A2b) was greater than 30000 nM.
